Series [1] deals with Leishmania donovani. Kind of series: Antileishmanial activity against miltefosine-sensitive Leishmania donovani MHOM/ET/67/L82 promastigotes by MTT assay. The format is functional. To be noted: read-out: LD50 (the source's name). An outline of the steps:
(§1)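 Promastigotes from late exponential phase, washed twice, seeded at 2 × 10^6 parasites mL-1 in RPMI with 10% heat-inactivated FCS and 2 mM glutamine, exposed to compound 72 h at 26 °C. Washed in Hanks+Glc, MTT 0.5 mg mL-1 for 2 h at 26 °C, formazan dissolved in 10% SDS overnight at 37 °C, A595. Triplicates, two or more experiments; LD50 with SE.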
For orientation: Formazan colour is commonly taken as a measure of viable cells.

Series [2] has as its system Leishmania donovani. Kind of series: Antileishmanial activity against miltefosine-resistant Leishmania donovani MHOM/ET/67/L82R40 promastigotes by MTT assay. The class given is functional. To be noted: read-out: LD50 (the source's name). The method in brief:
as §1

In the next series the test system is Leishmania pifanoi. Briefly: Antileishmanial activity against miltefosine-sensitive Leishmania pifanoi MHOM/VE/60/Ltrod amastigotes by MTT assay. The format is functional. To be noted: read-out: LD50 (the source's name). An outline of the steps:
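Axenic amastigotes from late exponential phase, washed twice, seeded at 2 × 10^6 parasites mL-1 in growth medium with compound for 120 h at 32 °C. Then washed in Hanks+Glc, given 0.5 mg mL-1 MTT for 2 h at 32 °C, SDS 10% overnight at 37 °C, absorbance 595 nm. Triplicates, repeated at least twice; LD50 (50% proliferation inhibition) with SE.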

In series [3] the test system is Leishmania donovani. Briefly: Drug level per mg of protein in miltefosine-sensitive Leishmania donovani promastigotes at 15 uM after 2 hrs. The settings on record: in vivo. The class given is ADME, organism-based. The method in brief: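 Late-exponential L. donovani promastigotes (MHOM/ET/67/L82) washed twice in Hanks+Glc, resuspended at 1.5 × 10^7 parasites mL-1 in the same medium with the analogue, incubated 2 h at 26 °C to reach steady intracellular accumulation. Analogue extracted and quantified by HPLC against calibration plots; expressed per mg protein.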

Series [4] has as its system Leishmania donovani. Kind of series: Intracellular drug concentration in miltefosine-sensitive Leishmania donovani promastigotes at 7.5 uM after 2 hrs. To be noted: in vivo.

For `C[N+](C)(C)CCOP(=O)([O-])OCCCCC/C=C/C=C/C=C/C=C/c1ccccc1`, the LC50 in the series on Leishmania donovani [1] is 28.6 µM; with Leishmania donovani [2], greater than 60 µM; with Leishmania pifanoi, 26 µM.
Consider `C[N+](C)(C)CCOP(=O)([O-])OCCCCCC#C/C=C/C=C/C=C/c1ccccc1`, for which, in the series on Leishmania donovani [3], the Drug uptake is 7.6 nmol/mg. In addition, the LC50 is 29.6 µM with Leishmania donovani [1], greater than 60 µM in the series with Leishmania donovani [2] and 26.5 µM with Leishmania pifanoi. For the same molecule, the Intracellular concentration in the series with Leishmania donovani [4] is reported as 0.7 mM.
For the molecule `OCCCCCC#C/C=C/C=C/C=C/c1ccccc1`, the LC50 with Leishmania donovani [1], with Leishmania donovani [2] and in the series with Leishmania pifanoi was greater than 150 µM each time.
For `COC(COCCCCCCC/C=C/C=C/C=C/C=C/c1ccccc1)COP(=O)([O-])OCC[N+](C)(C)C` (racemic), the LC50 in the series on Leishmania donovani [1] is 9 µM; in the series on Leishmania donovani [2], greater than 60 µM; in the series on Leishmania pifanoi, 22.5 µM.
As to `CCCCCCCCCCCCCCCCOP(=O)([O-])OCC[N+](C)(C)C` [MILTEFOSINE], the LC50 is 12.5 µM in the series with Leishmania donovani [1], greater than 60 µM in the series on Leishmania donovani [2] and 26.3 µM in the series with Leishmania pifanoi.

Source of the values: ChEMBL document CHEMBL1138289, “Synthesis and biological evaluation of fluorescent leishmanicidal analogues of hexadecylphosphocholine (miltefosine) as probes of antiparasite mechanisms” (J Med Chem, 2007).
